# Columns and labels:
# [1] = system: Mus musculus; experiment: In vivo optimal (ip) dosage (<LD10) against subcutaneously implanted human mammary tumor xenograft MX-1 on a five-successive day schedule in Athymic NCr-nu/nu mice; type: functional
# Summary of the method: (§1)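 Human MX-1 breast tumor fragments (30–40 mg) from in vivo passage implanted subcutaneously in the axillary region. Dosing ip as a suspension in aqueous hydroxypropyl cellulose, once daily for 5 days, beginning when tumors reached about 300 mg. Groups of five mice. Tumors caliper-measured in two dimensions twice weekly and converted to mass. Study ended when control tumors reached 1 g.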
# [2] = organism: Mus musculus; experiment: Tumor growth delay in comparison vehicle-treated control, difference in the median time poststaging for tumors of the treated (T) group to double twice in mass compared to the median of the control (C) group ce; type: functional
# Summary of the method: (§2)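 MX-1 human breast tumor (NCI repository), fragments of 30–40 mg from in vivo passage implanted subcutaneously in the axillary region. Groups of five mice dosed ip for 5 days once tumors reached about 300 mg, with compound as a suspension in aqueous hydroxypropyl cellulose. Tumors were caliper-measured in two dimensions twice weekly and converted to mass. Growth delay T−C was the difference in median time to two doublings versus vehicle controls. Regressions and tumor-free survivors were also recorded. The study ended when controls reached 1 g.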
# [3] = organism: Mus musculus; experiment: Number of tumor-free survivors in a group of five mice; type: functional; summary of the method: as §1
# [4] = system: Mus musculus; experiment: In vivo optimal (ip) dosage (<LD10) against subcutaneously implanted human mammary tumor xenograft MX-1 on a five-successive day schedule in Athymic NCr-nu/nu mice; Toxic; type: functional, organism-based; summary of the method: as §2
Structure (SMILES),Optimal dosage [1],T-C [2],Tumor-free [3],Optimal dosage [4]
CCOc1c(Cl)c(OC)nc(C(Cl)(Cl)Cl)c1Cl,90 mg kg-1 dose-1 day-1,>42.7 days,5 survivors/total,
COc1nc(C(Cl)(Cl)Cl)c(Cl)c(OC)c1Cl [PENCLOMEDINE],90 mg kg-1 dose-1 day-1,>49 days,5 survivors/total,
COc1nc(C(Cl)(Cl)Cl)c(Cl)c(O)c1Cl,90 mg kg-1 dose-1 day-1,>37.2 days,3 survivors/total,
CCCOc1c(Cl)c(OC)nc(C(Cl)(Cl)Cl)c1Cl,60 mg kg-1 dose-1 day-1,5.4 days,0 survivors/total,
COc1nc(C(Cl)(Cl)Cl)c(Cl)c(OC(C)=O)c1Cl,90 mg kg-1 dose-1 day-1,>41 days,5 survivors/total,
Oc1nc(C(Cl)(Cl)Cl)c(Cl)c(O)c1Cl,40 mg kg-1 dose-1 day-1,-0.5 days,0 survivors/total,
CC(=O)Oc1c(Cl)c(Cl)nc(C(Cl)(Cl)Cl)c1Cl,,,,Toxic
COc1c(Cl)c(C(Cl)(Cl)Cl)nc(C(Cl)(Cl)Cl)c1Cl,135 mg kg-1 dose-1 day-1,-0.8 days,0 survivors/total,
CCOc1nc(C(Cl)(Cl)Cl)c(Cl)c(OCC)c1Cl,135 mg kg-1 dose-1 day-1,>41 days,4 survivors/total,
CC(=O)Oc1nc(C(Cl)(Cl)Cl)c(Cl)c(OC(C)=O)c1Cl,40 mg kg-1 dose-1 day-1,-0.5 days,0 survivors/total,
COc1c(Cl)c(O)nc(C(Cl)(Cl)Cl)c1Cl,135 mg kg-1 dose-1 day-1,0.8 days,0 survivors/total,
CCOc1nc(C(Cl)(Cl)Cl)c(Cl)c(O)c1Cl,60 mg kg-1 dose-1 day-1,5.2 days,0 survivors/total,
CCCCOc1nc(C(Cl)(Cl)Cl)c(Cl)c(OC)c1Cl,135 mg kg-1 dose-1 day-1,-0.8 days,0 survivors/total,
COc1c(Cl)c(OCC(F)(F)F)nc(C(Cl)(Cl)Cl)c1Cl,90 mg kg-1 dose-1 day-1,1.2 days,0 survivors/total,
CCCCOc1nc(C(Cl)(Cl)Cl)c(Cl)c(O)c1Cl,135 mg kg-1 dose-1 day-1,-0.9 days,0 survivors/total,
Clc1c(Oc2ccccc2)nc(C(Cl)(Cl)Cl)c(Cl)c1Oc1ccccc1,135 mg kg-1 dose-1 day-1,0.2 days,0 survivors/total,
CCOc1nc(C(Cl)(Cl)Cl)c(Cl)c(OC(C)=O)c1Cl,90 mg kg-1 dose-1 day-1,1.4 days,0 survivors/total,
COc1nc(C(Cl)(Cl)Cl)c(Cl)c(Cl)c1Cl,135 mg kg-1 dose-1 day-1,-1.4 days,0 survivors/total,
CCOc1nc(C(Cl)(Cl)Cl)c(Cl)c(OC)c1Cl,200 mg kg-1 dose-1 day-1,>38.6 days,2 survivors/total,
Oc1c(Cl)c(Cl)nc(C(Cl)(Cl)Cl)c1Cl,50 mg kg-1 dose-1 day-1,2 days,0 survivors/total,
COc1c(Cl)c(Cl)nc(C(Cl)(Cl)Cl)c1Cl,50 mg kg-1 dose-1 day-1,4.3 days,0 survivors/total,
COc1nc(C(Cl)(Cl)Cl)c(Cl)c(OC(C)C)c1Cl,60 mg kg-1 dose-1 day-1,>35.2 days,2 survivors/total,
CCOc1nc(C(Cl)(Cl)Cl)c(Cl)c(OC(=O)COC)c1Cl,135 mg kg-1 dose-1 day-1,17.8 days,0 survivors/total,
FC(F)(F)COc1nc(C(Cl)(Cl)Cl)c(Cl)c(OCC(F)(F)F)c1Cl,135 mg kg-1 dose-1 day-1,0.4 days,0 survivors/total,
CC(C)Oc1nc(C(Cl)(Cl)Cl)c(Cl)c(OC(C)C)c1Cl,135 mg kg-1 dose-1 day-1,-0.7 days,0 survivors/total,
CCCCOc1c(Cl)c(OC)nc(C(Cl)(Cl)Cl)c1Cl,90 mg kg-1 dose-1 day-1,20.5 days,1 survivors/total,
COc1c(Cl)c(Oc2ccccc2)nc(C(Cl)(Cl)Cl)c1Cl,135 mg kg-1 dose-1 day-1,2.3 days,0 survivors/total,
Oc1c(Cl)c(OCC(F)(F)F)nc(C(Cl)(Cl)Cl)c1Cl,90 mg kg-1 dose-1 day-1,-0.2 days,0 survivors/total,
CCCCOc1nc(C(Cl)(Cl)Cl)c(Cl)c(OCCCC)c1Cl,135 mg kg-1 dose-1 day-1,-0.6 days,0 survivors/total,

# Reference: ChEMBL document CHEMBL1135732, “Synthesis and antitumor activity of several new analogues of penclomedine and its metabolites” (2002)
